Source: PubChem BioAssay AID1040 (The Scripps Research Institute Molecular Screening Center, 2008)
Among all 200,000 compounds or so, about 2,000 (1%) were called active.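 How the source made its calls: active means inhibition above the campaign mean inhibition of all tested compounds plus 3 SD (cut at about 20% in these data); inactive means the rest.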 The entries come from a sample that favours actives as a whole.

Biological target: Neuropeptide Y receptor type 1 (Homo sapiens) (UniProt P25929)
Sequence (P25929 whole entry, looked up): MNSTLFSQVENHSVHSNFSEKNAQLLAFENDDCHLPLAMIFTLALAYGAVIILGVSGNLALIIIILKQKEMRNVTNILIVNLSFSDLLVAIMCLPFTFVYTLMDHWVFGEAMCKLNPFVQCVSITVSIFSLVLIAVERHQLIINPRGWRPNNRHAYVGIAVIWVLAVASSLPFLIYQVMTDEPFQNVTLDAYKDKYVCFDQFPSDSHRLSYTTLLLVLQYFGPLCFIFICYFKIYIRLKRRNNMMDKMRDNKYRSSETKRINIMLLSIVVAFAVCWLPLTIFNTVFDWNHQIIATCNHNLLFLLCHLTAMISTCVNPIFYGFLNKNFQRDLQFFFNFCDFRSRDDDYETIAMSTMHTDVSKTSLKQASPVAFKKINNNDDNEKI
Assay: NPY-Y1 receptor antagonists, primary screen, cell-based (AID 1040);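 further: 0% = DMSO wells given NPY plus isoproterenol and 100% = isoproterenol alone without NPY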
Conditions: HEK293-CNG Y1 cells, membrane potential fluorescence; at 3.6 µM; active compounds read high; NPY at EC95, then isoproterenol
Summary of the method: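 Material: HEK293 Y1/CNG channel cell line | Also added: NPY (25 nM), isoproterenol (1 µM), Ro 20-1724 (25 µM) | Compound: One concentration, 3.6 µM, in 0.4% DMSO | Schedule: 3 h dye uptake, 1 h room-temperature compound, 45 min post-isoproterenol | Signal: Membrane-potential fluorescent dye readout | Read-out: % inhibition of NPY effect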

**Q.** For `O=C(NCCc1ccc(F)cc1)c1n[nH]c2ccccc12`, which inhibition is on record?
**A.** -0.22% (inactive)

**Q.** With `COc1ccccc1NC(=O)CCCc1c[nH]c2ccccc12` as the molecule, how does the inhibition read?
**A.** 11.1% (inactive)

**Q.** Which inhibition does the source give for `Cc1c(Cl)c([N+](=O)[O-])nn1CCCC(=O)NC(C)c1ccccc1` (stereo not drawn) here?
**A.** 1.69% (inactive)

**Q.** How did the inhibition turn out when `O=C(/C=C/c1ccccc1)Nc1nnc(SCC(=O)c2ccc3ccccc3c2)s1` was run?
**A.** -1.51% (inactive)

**Q.** `CCC(=O)Nc1cccc(NC(=O)CSc2nnnn2C2CCCC2)c1` was tested. Which inhibition did it give?
**A.** 3.57% (inactive)

**Q.** For `COc1ccc(OC)c(NC(=O)CSc2nc(N)c(-c3ccccc3)c(=O)[nH]2)c1`, which inhibition is on record?
**A.** 30.3% (active)

**Q.** `COc1ccccc1C1C2=C(COC2=O)Nc2cc3c(cc21)OCO3` (stereo not drawn) was tested. Which inhibition did it give?
**A.** 36.2% (active)

**Q.** Which inhibition does the source give for `O=C(O)CCCCOn1ccnc1` here?
**A.** 4.94% (inactive)

**Q.** How did the inhibition turn out when `CCCOc1ccc2c3c(c(=O)oc2c1OCCC)CCC3` was run?
**A.** 21.1% (active)

**Q.** How did the inhibition turn out when `Cc1ccnc(NC(=O)CCC(=O)N(CC(=O)NCc2ccccc2)Cc2ccco2)c1` was run?
**A.** 2.07% (inactive)

**Q.** For `O=C(CN1CCN(c2ccc(O)cc2)CC1)NC1CCCc2ccccc21` (stereo not drawn), which inhibition is on record?
**A.** 4.77% (inactive)

**Q.** `CC(C[N+](C)(C)C)OC(N)=O` (stereo not drawn) was tested. Which inhibition did it give?
**A.** -2.3% (inactive)

**Q.** With `CCOC(=O)CSc1nc2c(sc(=S)n2CCc2ccccc2)c(=O)n1Cc1ccco1` as the molecule, how does the inhibition read?
**A.** 34.8% (active)

**Q.** Which inhibition does the source give for `O=c1c2ccccc2c(-c2ccccc2)nn1-c1ccccn1` here?
**A.** 4.37% (inactive)

**Q.** How did the inhibition turn out when `Cc1ccccc1NC(=O)Cn1c(=O)n(CC2CCCO2)c(=O)c2ccccc21` (stereo not drawn) was run?
**A.** 0.4% (inactive)

**Q.** For `Cc1ccc2nc(-c3ccncc3)cc(C(=O)Nc3ccc4c(c3)OCCO4)c2c1`, which inhibition is on record?
**A.** 4.85% (inactive)

**Q.** `OCC1(CCc2ccccc2)CCN(Cc2ccc3nsnc3c2)CC1` was tested. Which inhibition did it give?
**A.** 22.8% (active)

**Q.** For `Cc1cccc(N2CCC(NCc3c(C(=O)N4CCCCC4)nc4c(C)cccn34)CC2)c1`, which inhibition is on record?
**A.** 11% (inactive)

**Q.** How did the inhibition turn out when `O=C(NCc1ccccn1)c1cc(-c2ccccc2Cl)on1` was run?
**A.** 9.55% (inactive)

**Q.** Which inhibition does the source give for `C(=C\c1ccccc1)/CSc1nnc(-c2cccnc2)n1Cc1ccco1` here?
**A.** 9.54% (inactive)

**Q.** With `OCCC1CN(Cc2cccc(OC3CCCC3)c2)CCN1Cc1ccsc1` (stereo not drawn) as the molecule, how does the inhibition read?
**A.** 7.81% (inactive)

**Q.** How did the inhibition turn out when `COc1cc(SC)ccc1C(=O)Nc1cc(C)ccn1` was run?
**A.** 4.33% (inactive)

**Q.** For `Cc1ccc(-n2c(SCC(=O)Nc3ncc(Cl)cc3Cl)nc3ccccc32)cc1`, which inhibition is on record?
**A.** -2.49% (inactive)

**Q.** For `CCOC(=O)Nc1ccccc1N1C(=O)c2ccccc2C1=O`, which inhibition is on record?
**A.** -3.15% (inactive)

**Q.** With `Cc1cnc(C(=O)OCC(=O)NCCCc2ccccc2)cn1` as the molecule, how does the inhibition read?
**A.** 2.73% (inactive)

**Q.** How did the inhibition turn out when `CC(=O)OC(C)C[N+](C)(C)C` (stereo not drawn) was run?
**A.** 25.2% (active)

**Q.** With `O=c1oc2c(CN3CCCCC3)c(O)ccc2c2c1CCCCC2` as the molecule, how does the inhibition read?
**A.** 6.84% (inactive)

**Q.** `O=C(Nc1ccccc1Cl)c1ccc2nsnc2c1` was tested. Which inhibition did it give?
**A.** 0.69% (inactive)

**Q.** How did the inhibition turn out when `O=C(/C=C\c1cn(-c2ccccc2)nc1-c1cccs1)N1CCOCC1` was run?
**A.** 4.67% (inactive)

**Q.** With `CN(C)CCCCCN(C)Cc1cc2ccccc2o1` as the molecule, how does the inhibition read?
**A.** 22.6% (active)

**Q.** `COc1ccc(C(CCNCc2ccccc2F)c2ccc(F)cc2)cc1` (stereo not drawn) was tested. Which inhibition did it give?
**A.** 9.35% (inactive)

**Q.** `COc1ccc(C(CC(=O)O)NC(=O)Cc2ccccc2)cc1` (stereo not drawn) was tested. Which inhibition did it give?
**A.** -4.05% (inactive)

**Q.** How did the inhibition turn out when `CCSC1=NCCN1S(=O)(=O)c1ccc(F)cc1` was run?
**A.** -1.87% (inactive)

**Q.** For `COc1cccc(OC)c1C(=O)NC(=S)Nc1ccc(N2CCOCC2)c(Cl)c1`, which inhibition is on record?
**A.** 9.33% (inactive)

**Q.** `O=C(CC1NCCNC1=O)Nc1cc(Cl)cc(Cl)c1` (stereo not drawn) was tested. Which inhibition did it give?
**A.** 0.62% (inactive)

**Q.** With `COc1ccc(CN(CC(=O)NC2CCCC2)C(=O)CCC(=O)Nc2cc(C)on2)cc1` as the molecule, how does the inhibition read?
**A.** 1.61% (inactive)

**Q.** `COC(=O)CSc1nc(C2CC2)nc2ccccc12` was tested. Which inhibition did it give?
**A.** 3.03% (inactive)

**Q.** For `OC(COc1cccc(OCC(O)CN2CCCC2)c1)CN1CCCC1` (stereo not drawn), which inhibition is on record?
**A.** 6.73% (inactive)

**Q.** With `Clc1ccccc1-c1cc(COc2ccc3ccccc3c2)no1` as the molecule, how does the inhibition read?
**A.** 25.6% (active)

**Q.** `CCOC(=O)N1CCN(C(=S)Nc2ccc(C)cc2C)CC1` was tested. Which inhibition did it give?
**A.** 3.77% (inactive)

**Q.** With `Cc1cc(C(C)(C)C)oc1C(=O)N(CC(=O)NC1CCCC1)Cc1ccc(Cl)cc1` as the molecule, how does the inhibition read?
**A.** 28.1% (active)

**Q.** How did the inhibition turn out when `CC(C)N(C(=O)CSc1nc(COc2ccccc2)nc2ccccc12)C(C)C` was run?
**A.** 3.31% (inactive)

**Q.** With `Cc1cc(C)nc(SC2CCCCC2NS(=O)(=O)c2ccc(Cl)cc2)n1` (stereo not drawn) as the molecule, how does the inhibition read?
**A.** 4.03% (inactive)

**Q.** `NS(=O)(=O)c1ccc(CCNC(=O)c2ccc([N+](=O)[O-])cc2[N+](=O)[O-])cc1` was tested. Which inhibition did it give?
**A.** 0.19% (inactive)

**Q.** For `O=C1C2N=NN(CC(=O)N3N=C(c4cccc5ccccc45)CC3c3ccccc3)C2C(=O)N1c1ccccc1` (stereo not drawn), which inhibition is on record?
**A.** 6.21% (inactive)

**Q.** `COc1ccc(CCN(C(=O)COc2ccccc2)c2nc(-c3ccccc3)cs2)cc1OC` was tested. Which inhibition did it give?
**A.** 37.1% (active)

**Q.** Which inhibition does the source give for `CCCCN(CC)C(=O)c1ccc2c(c1)OCO2` here?
**A.** -2.36% (inactive)

**Q.** For `O=C(CN1C(=O)/C(=C\c2ccc(C(F)(F)F)cc2)Sc2ccccc21)NCc1ccco1`, which inhibition is on record?
**A.** 10.7% (inactive)

**Q.** With `CCC(C)[C@@H](C(=O)N1CCNCC1)n1cc(CCCCN)nn1` (stereo partly drawn) as the molecule, how does the inhibition read?
**A.** 1.85% (inactive)

**Q.** With `COC(=O)Nc1sc2nc(C)cc(C)c2c1-n1cccc1` as the molecule, how does the inhibition read?
**A.** 0.35% (inactive)

**Q.** How did the inhibition turn out when `O=C(Nc1ccccc1N1CCCCC1)c1cccc(F)c1` was run?
**A.** 13.7% (inactive)

**Q.** For `COc1ccccc1C(=O)Nc1ccc(NC(=O)c2ccco2)c(C)c1`, which inhibition is on record?
**A.** 2.31% (inactive)

**Q.** With `Cc1cc(C)c(NC(=O)C[N+](C)(C)CC(O)COc2cccc3ccccc23)c(C)c1` (stereo not drawn) as the molecule, how does the inhibition read?
**A.** -12.8% (inactive)

**Q.** How did the inhibition turn out when `NC(N)=N/N=C/c1ccc(OCc2ccc(Cl)cc2Cl)cc1` was run?
**A.** 22.1% (active)

**Q.** With `COc1ccc(C(=O)NC(Cc2ccc(OC(=O)c3ccc(OC)cc3)cc2)C(=O)O)cc1` (stereo not drawn) as the molecule, how does the inhibition read?
**A.** 3.87% (inactive)

**Q.** With `Cc1ccc(-n2nc3cc(C)c(NC(=O)c4cccnc4)cc3n2)cc1` as the molecule, how does the inhibition read?
**A.** -4.27% (inactive)

**Q.** How did the inhibition turn out when `COc1ccc(C(=O)Nc2ccc(F)cc2F)cc1` was run?
**A.** 6.11% (inactive)

**Q.** With `Cc1cccc(OCCC(=O)Nc2cc(S(=O)(=O)N3CCCCC3)ccc2N2CCOCC2)c1` as the molecule, how does the inhibition read?
**A.** 2.92% (inactive)
